Measured values published in ChEMBL document CHEMBL5647697, “Akt inhibition synergizes with polycomb repressive complex 2 inhibition in the treatment of multiple myeloma” (2019).
The source made the active and inactive calls. No cut-off for these calls is given here.

Legend:
NCI-H929 [1] = assay: Downregulation of EZH2 protein expression in human NCI-H929 cells at 0.3 to 5 micromol/L for 6 to 48 hrs by Western blot analysis; type: functional, cell-based; details: dose 0.3-5 µmol/L, time 6-48 hrs
Summary of the method: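 MM.1S and H929 cells exposed to TAS-117 at the indicated doses for 48 h, or to 5 μmol/L for the indicated times. Immunoblot with GAPDH, Akt and H3 as loading controls; EZH2 quantified relative to GAPDH.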

NCI-H929 [2] = assay: Synergistic activity against human NCI-H929 cells assessed as combination index preincubated in presence of 2.5 uM UNC1999 […] at 0.5 uM incubated for 48 hrs by […]; type: functional
Summary of the method: (§1)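 Cells were exposed to the EZH2/EZH1 inhibitor (UNC1999 or GSK126) for 72 h in total, with the Akt inhibitor added for the last 48 h. Viability was read by MTS assay relative to untreated control cells, in triplicate. The combination index for each dose pair came from isobologram analysis.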

NCI-H929 [3] = assay: (§2) Synergistic activity against human NCI-H929 cells assessed as combination index […] at 0.25 uM incubated for 48 hrs by […]; type: functional; summary of the method: as §1
MM1.S [4] = assay: Upregulation of CDKN1B mRNA expression in human MM1.S cells at 1 micromol/L after 24 hrs by qRT-PCR analysis; type: functional, cell-based; details: dose 1.0 µmol/L
MM1.S [5] = assay: Cytotoxicity against human MM1.S cells transduced with EZH1 assessed as enhanced sensitivity at 0.156 to 2.5 micromol/L 48 hrs by MTS assay; type: functional, cell-based; details: dose 0.156-2.5 µmol/L
Summary of the method: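 MM.1S or H929 cells transduced with lentiviral shRNA against EZH1 or against luciferase (shLuc control), then given TAS-117 at the indicated doses for 48 h. Viability by MTS relative to untreated control; mean ± SD of triplicates; compared with shLuc.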

NCI-H929 [6] = assay: Induction of apoptosis in human NCI-H929 cells assessed as late apoptotic cells at 5 micromol/L incubated for 48 hrs by annexin V/PI staining based flow cytometry (reference value: […]%); type: functional; details: dose 5 µmol/L
MM1.S [7] = assay: Induction of apoptosis in human MM1.S cells assessed as early apoptotic cells at 2 micromol/L incubated for 12 hrs by annexin V/PI staining based flow cytometry (reference value: 8.03%); type: functional; details: dose 2 µmol/L, at 2 µM
OPM-2 [8] = assay: Synergistic activity against human OPM-2 cells assessed as combination index preincubated in presence of 2.5 uM UNC1999 for 72 hrs followed by compound addition at 5 uM incubated for 48 hrs by MTT assay; type: functional
[9] = target: T1, Serine/threonine-protein kinase AKT (Homo sapiens) (UniProt P31751+Q9Y243+P31749); assay: Inhibition of Akt phosphorylation in human NCI-H929 cells at 0.3 to 5 micromol/L for 6 to 48 hrs by Western blot analysis; type: cell-based; details: dose 0.3-5 µmol/L, time 6-48 hrs
T1 sequence (P31749 whole entry, looked up): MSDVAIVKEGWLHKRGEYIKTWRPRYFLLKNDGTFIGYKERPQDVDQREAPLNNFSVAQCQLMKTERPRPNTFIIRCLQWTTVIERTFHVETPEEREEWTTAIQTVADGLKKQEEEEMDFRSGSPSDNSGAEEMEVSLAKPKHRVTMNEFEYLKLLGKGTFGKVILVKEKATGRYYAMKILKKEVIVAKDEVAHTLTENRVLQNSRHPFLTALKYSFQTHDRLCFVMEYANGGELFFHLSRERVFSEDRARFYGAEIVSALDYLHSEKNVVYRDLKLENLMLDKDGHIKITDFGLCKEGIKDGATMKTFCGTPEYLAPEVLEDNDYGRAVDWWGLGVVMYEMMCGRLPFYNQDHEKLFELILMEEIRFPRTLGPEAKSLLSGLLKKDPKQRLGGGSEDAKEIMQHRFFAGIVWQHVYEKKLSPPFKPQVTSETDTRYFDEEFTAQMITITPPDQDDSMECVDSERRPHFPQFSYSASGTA
T1 sequence (P31751 whole entry, looked up): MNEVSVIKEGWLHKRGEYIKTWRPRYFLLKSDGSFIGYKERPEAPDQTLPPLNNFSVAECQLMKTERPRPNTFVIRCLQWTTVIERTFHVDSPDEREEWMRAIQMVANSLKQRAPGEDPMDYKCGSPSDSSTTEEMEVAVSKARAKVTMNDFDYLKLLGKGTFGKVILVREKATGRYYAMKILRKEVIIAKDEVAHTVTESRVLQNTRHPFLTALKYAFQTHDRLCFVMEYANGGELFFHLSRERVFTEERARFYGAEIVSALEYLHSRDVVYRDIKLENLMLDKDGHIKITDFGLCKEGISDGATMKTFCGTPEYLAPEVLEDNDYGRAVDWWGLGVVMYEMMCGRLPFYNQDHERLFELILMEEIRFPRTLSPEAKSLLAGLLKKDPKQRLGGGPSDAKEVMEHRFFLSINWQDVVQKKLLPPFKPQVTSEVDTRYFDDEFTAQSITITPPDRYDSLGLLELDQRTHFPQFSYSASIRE
T1 sequence (Q9Y243 whole entry, looked up): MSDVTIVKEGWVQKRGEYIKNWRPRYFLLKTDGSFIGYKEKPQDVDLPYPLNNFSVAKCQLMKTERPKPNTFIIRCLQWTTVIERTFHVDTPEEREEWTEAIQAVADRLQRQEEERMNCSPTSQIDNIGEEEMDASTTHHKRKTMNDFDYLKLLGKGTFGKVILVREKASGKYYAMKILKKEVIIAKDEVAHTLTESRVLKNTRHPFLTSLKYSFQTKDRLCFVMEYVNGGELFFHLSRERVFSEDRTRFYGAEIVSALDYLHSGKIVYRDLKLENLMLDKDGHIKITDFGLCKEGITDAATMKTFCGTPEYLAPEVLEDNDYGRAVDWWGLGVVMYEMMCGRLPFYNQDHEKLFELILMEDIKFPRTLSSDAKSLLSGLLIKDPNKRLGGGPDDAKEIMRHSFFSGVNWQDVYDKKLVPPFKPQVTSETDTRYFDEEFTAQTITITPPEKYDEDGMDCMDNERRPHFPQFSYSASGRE
Summary of the method: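 MM.1S and H929 cells were treated with graded doses for 48 h, or with 5 μmol/L for the stated times. Lysates were immunoblotted, with GAPDH, total Akt and H3 as loading controls.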

OPM-2/BTZ [10] = assay: Cytotoxicity against human OPM-2/BTZ cells assessed as reduction in cell viability at 0.3125 to 10 micromol/L after 48 hrs by MTS assay; type: functional, cell-based; details: dose 0.3125-10 µmol/L
Summary of the method: (§3)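 Seven myeloma lines (MM.1S, H929, OPM2/BTZ among them) exposed to TAS-117 at increasing concentrations up to 10 μmol/L for 48 h. Viability read by MTS against an untreated control; mean ± SD of triplicates.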

NCI-H929 [11] = assay: Upregulation of CDKN1B mRNA expression in human NCI-H929 cells at 1 micromol/L after 24 hrs by qRT-PCR analysis; type: functional, cell-based; details: dose 1.0 µmol/L
Summary of the method: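 Cells were exposed to 1 μmol/L TAS-117 for 24 h. mRNA of FOXO3, FOXO4, BIM and CDKN1B was measured by qRT-PCR in H929 cells. Fold change is relative to the untreated control after normalization to GAPDH. Data are SD of triplicates.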

MM1.S [12] = assay: Synergistic activity against human MM.1S cells assessed as combination index […] in presence of 2.5 uM UNC1999 […] […] compound addition at 0.125 uM incubated for 48 hrs by MTT assay; type: functional; summary of the method: as §1
OPM-2/BTZ [13] = assay: Upregulation of p27 protein expression in human OPM-2/BTZ cells incubated at 0.3 to 3 micromol/L for 48 hrs by Western blot analysis; type: functional, cell-based; details: dose 0.3-3 µmol/L
NCI-H929 [14] = assay: as §2; type: functional; summary of the method: as §1; remark: listed apart in the source
MM1.S [15] = assay: Cytotoxicity against human MM1.S cells assessed as reduction in cell viability at 0.3125 to 10 micromol/L after 48 hrs by MTS assay; type: functional, cell-based; details: dose 0.3125-10 µmol/L; summary of the method: as §3
OPM-2/BTZ [16] = assay: Downregulation of CDK2 protein expression in human OPM-2/BTZ cells incubated at 0.3 to 3 micromol/L for 48 hrs by Western blot analysis; type: functional, cell-based; details: dose 0.3-3 µmol/L
NCI-H929 [17] = assay: Induction of apoptosis in human NCI-H929 cells assessed as live cells at 2 micromol/L incubated for 12 hrs by annexin V/PI staining based flow cytometry (reference value: 95.6%); type: functional; details: dose 2 µmol/L, at 2 µM
OPM-2/BTZ [18] = assay: Downregulation of CDK1 protein expression in human OPM-2/BTZ cells incubated at 0.3 to 3 micromol/L for 48 hrs by Western blot analysis; type: functional, cell-based; details: dose 0.3-3 µmol/L
MM1.S [19] = assay: Downregulation of EZH2 mRNA expression in human MM1.S cells in presence of 5 micromol/L UNC1999 for 72 hrs followed by compound addition at 2 micromol/L incubated for 24 hrs by qRT-PCR analysis; details: dose 2.0 µmol/L
OPM-2/BTZ [20] = assay: Upregulation of EZH1 protein expression in human OPM-2/BTZ cells at 0.03 to 3 micromol/L after 48 hrs by Western blot analysis; type: functional, cell-based; details: dose 0.03-3 µmol/L
MM1.S [21] = assay: Upregulation of p27 protein expression in human MM1.S cells incubated at 0.3 to 3 micromol/L for 48 hrs by Western blot analysis; type: functional, cell-based; details: dose 0.3-3 µmol/L
[22] = target: T1, Serine/threonine-protein kinase AKT (Homo sapiens); assay: Inhibition of Akt phosphorylation in human OPM-2/BTZ cells after 48 hrs at 0.3 to 2 micromol/L for 48 hrs by Western blot analysis; type: cell-based; details: dose 0.3-2 µmol/L
OPM-2 [23] = assay: Synergistic activity against human OPM-2 cells assessed as combination index preincubated in presence of 5 uM UNC1999 for 72 hrs followed by compound addition at 1.25 uM incubated for 48 hrs by MTT assay; type: functional
MM1.S [24] = assay: Induction of apoptosis in human MM1.S cells assessed as late apoptotic cells at 2 micromol/L incubated for 12 hrs by annexin V/PI staining based flow cytometry (reference value: 3.6%); type: functional; details: dose 2 µmol/L, at 2 µM
OPM-2 [25] = assay: Synergistic activity against human OPM-2 cells assessed as combination index preincubated in presence of 5 uM UNC1999 for 72 hrs followed by compound addition at 5 uM incubated for 48 hrs by MTS assay
OPM-2 [26] = assay: Effects on EZH2 protein expression in human OPM-2 cells at 3 micromol/L incubated for 24 hrs by Western blot analysis; type: functional, cell-based; details: dose 3.0 µmol/L
NCI-H929 [27] = assay: Synergistic activity against human NCI-H929 cells assessed as combination index […] at 0.5 uM incubated for 48 hrs by […]; type: functional; summary of the method: as §1
MM1.S [28] = assay: Synergistic activity against human MM.1S cells assessed as combination index […] at 0.25 uM incubated for 48 hrs by […]; type: functional; summary of the method: as §1

inhibition [9]: Active | inhibition [22]: Active
Structure (SMILES): C[C@]1(O)C[C@@](N)(c2ccc(-c3nc4n(c3-c3ccccc3)COc3ccncc3-4)cc2)C1 [PIFUSERTIB]
Activity (NCI-H929 [1]): Active | CI (NCI-H929 [2]): 0.807 | CI (NCI-H929 [3]): 0.778 | Activity (MM1.S [4]): Active | Activity (MM1.S [5]): Active | Activity (NCI-H929 [6]): 6.81% | Activity (MM1.S [7]): 9.49% | CI (OPM-2 [8]): 3.1 | Activity (OPM-2/BTZ [10]): Active | Activity (NCI-H929 [11]): Active | CI (MM1.S [12]): 0.217 | Activity (OPM-2/BTZ [13]): Active | CI (NCI-H929 [14]): 0.712 | Activity (MM1.S [15]): Active | Activity (OPM-2/BTZ [16]): Active | Activity (NCI-H929 [17]): 91.7% | Activity (OPM-2/BTZ [18]): Active | Activity (MM1.S [19]): Active | Activity (OPM-2/BTZ [20]): Active | Activity (MM1.S [21]): Active | CI (OPM-2 [23]): 5.25 | Activity (MM1.S [24]): 4.57% | CI (OPM-2 [25]): 6.32 | Activity (OPM-2 [26]): inactive | CI (NCI-H929 [27]): 1.046 | CI (MM1.S [28]): 0.826
